Data published in ChEMBL document CHEMBL1150300, “Synthesis of 5-chloro-N-aryl-1H-indole-2-carboxamide derivatives as inhibitors of human liver glycogen phosphorylase a” (Bioorg Med Chem, 2008).

How the values were obtained:
[1] = molecular target: T1, Glycogen phosphorylase, liver form (Homo sapiens, UniProt P06737); test: Inhibition of human liver glycogen phosphorylase a
T1 sequence (P06737 whole entry): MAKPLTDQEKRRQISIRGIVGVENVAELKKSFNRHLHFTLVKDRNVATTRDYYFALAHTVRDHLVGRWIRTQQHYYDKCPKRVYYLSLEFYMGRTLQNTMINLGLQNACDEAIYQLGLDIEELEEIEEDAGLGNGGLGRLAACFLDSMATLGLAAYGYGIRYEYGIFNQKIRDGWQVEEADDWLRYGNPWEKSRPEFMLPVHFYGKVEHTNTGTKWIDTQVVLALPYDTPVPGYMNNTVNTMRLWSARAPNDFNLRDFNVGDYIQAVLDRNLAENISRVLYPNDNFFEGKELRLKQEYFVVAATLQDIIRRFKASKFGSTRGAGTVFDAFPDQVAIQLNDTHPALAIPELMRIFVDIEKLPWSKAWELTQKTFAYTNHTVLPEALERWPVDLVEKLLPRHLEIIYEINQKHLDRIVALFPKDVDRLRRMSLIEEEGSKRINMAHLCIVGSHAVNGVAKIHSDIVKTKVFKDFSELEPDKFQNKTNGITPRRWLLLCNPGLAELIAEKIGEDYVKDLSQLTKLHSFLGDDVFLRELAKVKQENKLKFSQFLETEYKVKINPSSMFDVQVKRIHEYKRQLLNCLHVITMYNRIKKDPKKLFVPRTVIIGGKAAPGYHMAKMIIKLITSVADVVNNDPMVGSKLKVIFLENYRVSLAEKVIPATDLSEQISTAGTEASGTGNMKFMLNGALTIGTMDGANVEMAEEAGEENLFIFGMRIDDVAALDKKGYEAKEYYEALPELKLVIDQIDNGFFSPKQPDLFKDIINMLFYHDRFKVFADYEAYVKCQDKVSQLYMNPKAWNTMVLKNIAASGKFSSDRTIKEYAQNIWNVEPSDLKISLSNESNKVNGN

Hepatocyte = test: Inhibition of glucagon-induced glycogenolysis in Sprague-Dawley rat hepatocytes; type: functional, cell-based
Summary of the method: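 Hepatocytes from fed male Sprague-Dawley rats (150–200 g), viability >85%, plated on collagen at 2.5 × 10⁵ cells/well. Washed cells incubated 30 min at 37 °C in glucose-free/calcium-free Hanks buffer with 0.1% DMSO and inhibitor at 0.1–10 µM, with or without 10 nM glucagon. Medium glucose read by glucose oxidase/peroxidase; IC50 by logistic regression.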

Mus musculus [2] = test: Hypoglycemic activity against C57BL/KsJ db/db mouse assessed as reduction of blood glucose at 50 mg/kg, po after 2 hrs relative to control; type: functional; set-up: scale not given: the % may be the effect or the level left
Summary of the method: (§1)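 Male C57BL/KsJ db/db mice, 6 weeks old, on commercial diet, grouped (n = 6) to uniform blood glucose and body weight; non-fasted pre-dose glucose measured next day. Single oral dose at 10 mL/kg; blood glucose measured at 2 h. Activity given as percentage decrease versus vehicle-treated controls, significance by unpaired t-test on mean glucose.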

Mus musculus [3] = test: Hypoglycemic activity against C57BL/KsJ db/db mouse assessed as reduction of blood glucose at 30 mg/kg, po after 2 hrs relative to control; type: functional; set-up: scale not given: the % may be the effect or the level left; summary of the method: as §1

O=C(Nc1cnc(C(O)CO)cn1)c1cc2cc(Cl)ccc2[nH]1 (configuration not stated) was tested, and the IC50 [1] was 0.44 µM.
For O=C(Nc1ccc(C(O)CO)c([N+](=O)[O-])c1)c1cc2cc(Cl)ccc2[nH]1 (configuration not stated), the IC50 [1] was 2.1 µM.
In the case of Nc1cc(NC(=O)c2cc3cc(Cl)ccc3[nH]2)ccc1C(O)CO (configuration not stated), the IC50 [1] is reported as 1.7 µM.
Work on O=C(Nc1ccc(C(O)CO)cc1)c1cc2cc(Cl)ccc2[nH]1 (configuration not stated) yielded an IC50 [1] of 0.9 µM.
Work on COCC(O)c1ccc(NC(=O)c2cc3cc(Cl)ccc3[nH]2)cc1 (configuration not stated) yielded an IC50 [1] of 3.6 µM.
O=C(Nc1ccc(C(O)CO)cn1)c1cc2cc(Cl)ccc2[nH]1 (configuration not stated) gave an IC50 [1] of 0.25 µM, an IC50 (Hepatocyte) of 0.62 µM and an Activity (Mus musculus [2]) of 26%. It also gave an Activity (Mus musculus [3]) of 13%.
With O=C(Nc1ncc(C(O)CO)s1)c1cc2cc(Cl)ccc2[nH]1 (configuration not stated) the IC50 [1] was 3.1 µM.
O=C(Nc1ccc(C(O)CO)cc1F)c1cc2cc(Cl)ccc2[nH]1 (configuration not stated) gave an IC50 [1] of 0.42 µM.
For O=C(Nc1ccc(C(O)CO)c(-c2ccccc2)c1)c1cc2cc(Cl)ccc2[nH]1 (configuration not stated), the IC50 [1] was 7.4 µM.
O=C(Nc1ccc(C(O)CO)cc1Cl)c1cc2cc(Cl)ccc2[nH]1 (configuration not stated) gave an IC50 [1] of 1.1 µM.
Work on O=C(Nc1ccc(C(CO)CO)cc1)c1cc2cc(Cl)ccc2[nH]1 yielded an IC50 [1] of 5.8 µM.
With O=C(Nc1cccc(CCO)c1)c1cc2cc(Cl)ccc2[nH]1 the IC50 [1] was 6.2 µM.
In the case of O=C(Nc1nc(C(O)CO)cs1)c1cc2cc(Cl)ccc2[nH]1 (configuration not stated), the IC50 [1] is reported as > 10 µM.
In the case of O=C(Nc1ccc(C(O)CO)c(F)c1)c1cc2cc(Cl)ccc2[nH]1 (configuration not stated), the IC50 [1] is reported as 0.34 µM.
O=C(Nc1ccc(C(O)CO)nc1)c1cc2cc(Cl)ccc2[nH]1 (configuration not stated) gave an IC50 [1] of 4.4 µM.
For O=C(Nc1ccc(CO)cc1)c1cc2cc(Cl)ccc2[nH]1, the IC50 [1] was 1.6 µM.
With O=C(Nc1ccc(CCCO)cc1)c1cc2cc(Cl)ccc2[nH]1 the IC50 [1] was > 10 µM.
In the case of O=C(N[C@@H](Cc1ccc(F)cc1)C(=O)N1CCC(O)CC1)c1cc2cc(Cl)ccc2[nH]1, the IC50 (Hepatocyte) is reported as 1.7 µM and the Activity (Mus musculus [2]) is reported as 20%.
COc1cc(NC(=O)c2cc3cc(Cl)ccc3[nH]2)ccc1C(O)CO (configuration not stated) showed an IC50 [1] of 2.5 µM.
O=C(Nc1ccc(CCO)cc1)c1cc2cc(Cl)ccc2[nH]1 showed an IC50 [1] of 1.2 µM.
O=C(Nc1ccccc1CCO)c1cc2cc(Cl)ccc2[nH]1 was tested, and the IC50 [1] was > 10 µM.
CC(C)(O)C(O)c1ccc(NC(=O)c2cc3cc(Cl)ccc3[nH]2)cc1 (configuration not stated) was tested, and the IC50 [1] was > 10 µM.
Compound Cc1cc(C(O)CO)ccc1NC(=O)c1cc2cc(Cl)ccc2[nH]1 (configuration not stated) has an IC50 [1] of 2.6 µM.
